Values after ≈ are worked out from the molar mass of the structure shown.
What was measured:
A549 = test: Cytotoxicity against human A549 cells by MTT assay; type: functional, cell-based
[1] = Antiinflammatory activity in BALB/c mouse splenocytes assessed as inhibition of LPS-induced TNFalpha production at 10 uM after 24 hrs; type: functional; details: Splenocyte
In short: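 BALB/c mouse splenocyte suspensions were cultured in RPMI 1640 with 10% FBS. Compounds were dissolved in DMSO and given at 10 μM for 24 h, followed by LPS stimulation at 1 μg/mL. NK-007 at 100 nM served as positive control. TNF-α in culture supernatants was measured with cytometric bead array kits and reported as inhibitory rate.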

HCT-8 = test: Cytotoxicity against human HCT8 cells by MTT assay; type: functional, cell-based
HepG2 = test: Cytotoxicity against human HepG2 cells by MTT assay; type: functional, cell-based
BGC-823 = test: Cytotoxicity against human BGC823 cells by MTT assay; type: functional, cell-based
SK-OV-3 = test: Cytotoxicity against human SKOV3 cells by MTT assay; type: functional, cell-based
Amphibalanus amphitrite = test: Antifouling activity against barnacle Balanus amphitrite Darwin; type: functional, organism-based
In short: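 Barnacle nauplii were reared to cyprids at 26−28 °C and fed Chaetoceros gracilis, reaching the cyprid stage within four days. Fresh cyprids were used for testing, and the value is reported as IC50.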

Structure (SMILES)	IC50 (A549) [µg/mL]	inhibition at 10 µM [1] [%]	IC50 (HCT-8) [µg/mL]	IC50 (HepG2) [µg/mL]	IC50 (BGC-823) [µg/mL]	IC50 (SK-OV-3) [µg/mL]	IC50 (Amphibalanus amphitrite) [µM]	EC50 (Amphibalanus amphitrite) [µg/mL]
C/C1=C/C2=C(CC(C)(C)[C@@H]2O)[C@H](C)CC[C@@H]1O	> 10	16	> 10	> 10	> 10	> 10		
C[C@@H]1CC[C@]2(O)O[C@]13CC(C)(C)[C@H](O)C3=C[C@@]2(C)O	> 10		> 10	> 10	> 10	> 10		
C/C1=C/[C@]23O[C@]2(CC(C)(C)C3=O)[C@H](C)CC[C@@H]1O	> 10		> 10	> 10	> 10	> 10		
CC(=O)CC/C=C(/C)CC1=CC(C)(C)CC1=O	> 10		> 10	> 10	> 10	> 10		
C/C(=C/CC[C@H](C)O)CC1=CC(C)(C)CC1=O	> 10		> 10	> 10	> 10	> 10		
CC1(C)CC2=C[C@@](C)(O)[C@@]3(O)CC[C@@](C)(O)[C@]2(C1)O3	> 10		> 10	> 10	> 10	> 10		
C/C1=C/C2=C(CC(C)(C)C2=O)[C@H](C)CC[C@@H]1O	> 10		> 10	> 10	> 10	> 10		
C[C@@H]1CCC(=O)[C@](C)(O)/C=C2/CC(C)(C)C[C@@H]21	> 10		> 10	> 10	> 10	> 10	9.7	
CC1=C[C@@]23CC(C)(C)C[C@@]2(O)[C@H](C)CC[C@@H]1O3	> 10		> 10	> 10	> 10	> 10		
CC(=O)CC/C=C(/C)C[C@H]1CC(C)(C)CC1=O [(-)-SINULARONE A]		23					74	
C[C@@H]1CC[C@]2(O)O[C@]13CC(C)(C)CC3=C[C@@]2(C)O	> 10	21	> 10	> 10	> 10	> 10	54	
C/C1=C/C2=CC(C)(C)C[C@@]2(OO)[C@H](C)CC[C@@H]1O	> 10		> 10	> 10	> 10	> 10		
CC(=O)CC/C=C(/C)C[C@@H]1CC(C)(C)CC1=O								13.9 (≈ 58.8 µM)
CC1=CC2=CC(C)(C)C[C@@]23O[C@]1(O)CC[C@H]3C	> 10		> 10	> 10	> 10	> 10		
CC(=O)/C=C1/CC(C)(C)C[C@]12OC(=O)CC[C@H]2C	> 10		> 10	> 10	> 10	> 10		
C/C1=C/C2=C(CC(C)(C)C2=O)[C@H](C)CCC1=O	> 10		> 10	> 10	> 10	> 10		
CC1=C[C@]2(O)CC(C)(C)C[C@]23O[C@@]1(O)CC[C@H]3C	> 10		> 10	> 10	> 10	> 10		
C/C1=C/C2=C(CC(C)(C)[C@H]2O)[C@H](C)CC[C@@H]1O	> 10		> 10	> 10	> 10	> 10		
C/C1=C/C2=CC(C)(C)C[C@]2(OO)[C@H](C)CC[C@@H]1O	> 10		> 10	> 10	> 10	> 10		
CC(=O)C[C@@H]1CC(C)(C)C=C1[C@]1(C)CCC(=O)O1	> 10		> 10	> 10	> 10	> 10		

— ChEMBL document CHEMBL2417487, “Asteriscane-type sesquiterpenoids from the soft coral Sinularia capillosa” (J Nat Prod, 2013)
